Key:
DU-145 = assay: Cytotoxicity against human DU145 cells assessed as cell survival after 48 hrs by XTT assay; settings: DU-145, 48 h
HeLa = assay: Cytotoxicity against human HeLa cells assessed as cell survival after 48 hrs by XTT assay
MCF7 = assay: Cytotoxicity against human MCF7 cells assessed as cell survival after 48 hrs by XTT assay; settings: MCF7, 48 h
[1] = Cytotoxicity against human SNO cells assessed as cell survival after 48 hrs by XTT assay
[2] = Cell cycle arrest in human U937 cells assessed as accumulation at subG1 phase at 2 ug/ml after 24 hrs by propidium iodide staining-based flow cytometric analysis (reference value: 15.1%); format: functional; settings: U-937
Outline: (§1)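 U937 cells in complete RPMI 1640 (10% FBS, 25 mM HEPES, 2 mM glutamine) seeded at 2 × 10^6 cells/ml in flasks, recovered 24 h, then treated with compounds in DMSO (2 µg/ml). Cisplatin (10 µM) served as positive control and DMSO as negative control. Cells were harvested at 24 or 48 h and stained with propidium iodide. Phase percentages were gated on singlet cells by flow cytometry. Three independent experiments.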

[3] = Cell cycle arrest in human U937 cells assessed as accumulation at S phase at 2 ug/ml after 24 hrs by propidium iodide staining-based flow cytometric analysis (reference value: 30.7%); format: functional; settings: U-937
Outline: as §1

[4] = Cell cycle arrest in human U937 cells assessed as accumulation at S phase at 2 ug/ml after 48 hrs by propidium iodide staining-based flow cytometric analysis (reference value: 25.7%); format: functional; settings: U-937
Outline: as §1

[5] = Cell cycle arrest in human U937 cells assessed as accumulation at G2/M phase at 2 ug/ml after 48 hrs by propidium iodide staining-based flow cytometric analysis (reference value: 16.6%); format: functional; settings: U-937
Outline: as §1

[6] = Cell cycle arrest in human U937 cells assessed as accumulation at G0/G1 phase at 2 ug/ml after 24 hrs by propidium iodide staining-based flow cytometric analysis (reference value: 41.7%); format: functional; settings: U-937
Outline: as §1

[7] = Cell cycle arrest in human U937 cells assessed as accumulation at G0/G1 phase at 2 ug/ml after 48 hrs by propidium iodide staining-based flow cytometric analysis (reference value: 54.6%); format: functional; settings: U-937
Outline: as §1

PBMC = assay: Cytotoxicity against human PBMC assessed as cell survival after 24 hrs by fluorescence assay
U-937 [8] = assay: Induction of apoptosis in human U937 cells assessed as caspase 3/7 activation at 2 ug/ml after 24 hrs by fluorescence reader relative to control; format: functional
Outline: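 U937 cells (2 × 10^6/ml, 24 h recovery) were exposed for 24 h to compounds in DMSO (2 µg/ml), with cisplatin 10 µM and DMSO controls. Cells were pelleted and resuspended in RPMI, at least 2 × 10^5 cells per well. (DEVD)2 substrate was added and cells incubated 2 h at 37 °C, 5% CO2, resuspended every 20 min. Fluorescence was read at 544/590 and 544/620 nm.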

[9] = Cell cycle arrest in human U937 cells assessed as accumulation at subG1 phase at 2 ug/ml after 48 hrs by propidium iodide staining-based flow cytometric analysis (reference value: 1.1%); format: functional; settings: U-937
Outline: as §1

[10] = Cell cycle arrest in human U937 cells assessed as accumulation at G2/M phase at 2 ug/ml after 24 hrs by propidium iodide staining-based flow cytometric analysis (reference value: 12.5%); format: functional; settings: U-937
Outline: as §1

U-937 [11] = assay: Induction of apoptosis in human U937 cells assessed as necrotic cells at 2 ug/ml after 48 hrs by annexin V-FITC/propidium iodide staining-based flow cytometry (reference value: 1.4%); format: functional
U-937 [12] = assay: Induction of apoptosis in human U937 cells assessed as necrotic cells at 2 ug/ml after 24 hrs by annexin V-FITC/propidium iodide staining-based flow cytometry (reference value: 24.7%); format: functional
U-937 [13] = assay: Cytotoxicity against human U937 cells assessed as cell survival after 24 hrs by XTT assay; format: functional, cell-based
U-937 [14] = assay: Induction of apoptosis in human U937 cells assessed as late apoptotic cells at 2 ug/ml after 48 hrs by annexin V-FITC/propidium iodide staining-based flow cytometry (reference value: 11.7%); format: functional
U-937 [15] = assay: Induction of apoptosis in human U937 cells assessed as viable cells at 2 ug/ml after 48 hrs by annexin V-FITC/propidium iodide staining-based flow cytometry (reference value: 81.3%); format: functional; settings: U-937, 48 h, read-out: Activity
U-937 [16] = assay: Induction of apoptosis in human U937 cells assessed as early apoptotic cells at 2 ug/ml after 24 hrs by annexin V-FITC/propidium iodide staining-based flow cytometry (reference value: 6.3%); format: functional
U-937 [17] = assay: Induction of apoptosis in human U937 cells assessed as viable cells at 2 ug/ml after 24 hrs by annexin V-FITC/propidium iodide staining-based flow cytometry (reference value: 66%); format: functional; settings: U-937, 24 h, read-out: Activity
U-937 [18] = assay: Induction of apoptosis in human U937 cells assessed as late apoptotic cells at 2 ug/ml after 24 hrs by annexin V-FITC/propidium iodide staining-based flow cytometry (reference value: 3%); format: functional
U-937 [19] = assay: Induction of apoptosis in human U937 cells assessed as early apoptotic cells at 2 ug/ml after 48 hrs by annexin V-FITC/propidium iodide staining-based flow cytometry (reference value: 5.7%); format: functional

SMILES | IC50 (DU-145) | IC50 (HeLa) | IC50 (MCF7) | IC50 [1] | further results
CCOc1c(C)cc(Cl)c2c1C(=O)C=CC2=O | 26.2 µM | 33.2 µM | 32.2 µM | 37.3 µM | –
Cc1cc(O)c2c(c1)C(=O)C(O)=CC2=O | 6.8 µM | 5.3 µM | 14.6 µM | 23.2 µM | Activity [2]: 3%; Activity [3]: 27.3%; Activity [4]: 16.1%; Activity [5]: 7.3%; Activity [6]: 53.4%; Activity [7]: 65.1%; IC50 (PBMC): 54 µM; Activity (U-937 [8]): 7.39%; Activity [9]: 10.6%; Activity [10]: 15.5%
CC(=O)Oc1cc(OC(C)=O)c2c(OC(C)=O)cc(C)cc2c1OC(C)=O | 64.6 µM | 22.4 µM | 82 µM | 25 µM | –
COc1cc(C)cc2c1C(=O)C=CC2=O | 30.7 µM | 21.1 µM | 15.3 µM | 22.5 µM | –
COc1cccc2c1C(=O)c1c(O)c3c(c(O)c1C2=O)C[C@@](O)(C(=O)CO)C[C@@H]3O[C@H]1C[C@H](N)[C@H](O)[C@H](C)O1 [DOXORUBICIN] | 0.01 µM | – | – | 0.01 µM | –
Cc1cc(O)c2c(c1)C(=O)C=CC2=O [RAMENTACEONE] | 11.9 µM | 66.6 µM | 27.2 µM | 81.4 µM | IC50 (PBMC): 18.4 µM
CCOc1cc(C)c(Cl)c2c1C(=O)C=CC2=O | 25.4 µM | 19 µM | 40 µM | 44.2 µM | –
Cc1cc(O)c2c(c1Br)C(=O)C=CC2=O | 46.3 µM | 11.3 µM | 15.5 µM | 14.9 µM | Activity (U-937 [11]): 53.8%; Activity [2]: 14.8%; Activity (U-937 [12]): 67.1%; Activity [3]: 16.8%; Activity (U-937 [13]): Not toxic; Activity [4]: 28.8%; Activity [5]: 17.7%; Activity [6]: 63.3%; Activity (U-937 [14]): 39%; viability at 2 µg/mL (U-937 [15]): 3.8%; Activity (U-937 [16]): 10%; Activity [7]: 53%; Activity [9]: 13%; Activity [10]: 4.6%; viability at 2 µg/mL (U-937 [17]): 15.9%; Activity (U-937 [18]): 7%; Activity (U-937 [19]): 3.4%
CC(=O)Oc1cc(OC(C)=O)c2c(OC(C)=O)c(C)cc(Cl)c2c1OC(C)=O | 81.6 µM | 27.9 µM | 57.5 µM | 53.5 µM | –
CC(=O)Oc1cc(OC(C)=O)c2c(OC(C)=O)cc(C)c(Cl)c2c1OC(C)=O | 59.6 µM | 52.9 µM | 51.1 µM | 56.9 µM | –
CC(=O)Oc1c(C)cc(Cl)c2c1C(=O)C=CC2=O | 12.5 µM | 21.8 µM | 18.7 µM | 28.6 µM | –
CC(=O)Oc1cc(C)c(Cl)c2c1C(=O)C=CC2=O | 25.5 µM | 26.2 µM | 37.9 µM | 28.8 µM | –
Cc1ccc2c(c1O)C(=O)C=CC2=O | 15.4 µM | 16.4 µM | 15.3 µM | 19 µM | Activity (U-937 [11]): 30.3%; Activity [2]: 33.8%; Activity (U-937 [12]): 28.3%; Activity [3]: 14.2%; Activity [4]: 14.6%; Activity [5]: 7%; Activity [6]: 43%; Activity (U-937 [14]): 43.2%; viability at 2 µg/mL (U-937 [15]): 20.1%; Activity (U-937 [16]): 24.8%; Activity [7]: 62.9%; Activity (U-937 [8]): -5.14%; Activity [9]: 15%; Activity [10]: 8.6%; viability at 2 µg/mL (U-937 [17]): 15.5%; Activity (U-937 [18]): 31.4%; Activity (U-937 [19]): 6.4%
COc1c(C)cc(Cl)c2c1C(=O)C=CC2=O | 36.5 µM | 41.5 µM | 16.2 µM | 44.9 µM | –
Cc1cc(Cl)c2c(c1O)C(=O)C=CC2=O | 9.3 µM | 10.1 µM | 10 µM | 9.4 µM | Activity (U-937 [11]): 60.1%; Activity [2]: 18.1%; Activity (U-937 [12]): 49.6%; Activity [3]: 11.4%; Activity (U-937 [13]): Not toxic; Activity [4]: 14.1%; Activity [5]: 5.3%; Activity [6]: 65.6%; Activity (U-937 [14]): 36.1%; viability at 2 µg/mL (U-937 [15]): 1.9%; Activity (U-937 [16]): 17.1%; Activity [7]: 62.2%; Activity [9]: 17.9%; Activity [10]: 4.5%; viability at 2 µg/mL (U-937 [17]): 5%; Activity (U-937 [18]): 28.3%; Activity (U-937 [19]): 1.9%
Cc1cc(O)c2c(c1Cl)C(=O)C=CC2=O | 29.5 µM | 13.5 µM | 15.7 µM | 17.2 µM | Activity [2]: 17.1%; Activity [3]: 16.2%; Activity (U-937 [13]): Not toxic; Activity [4]: 10.5%; Activity [5]: 5.4%; Activity [6]: 60.9%; Activity [7]: 30.2%; Activity [9]: 53.5%; Activity [10]: 5.4%
COc1cc(C)c(Cl)c2c1C(=O)C=CC2=O | 26.6 µM | 19.1 µM | 20.6 µM | 24.6 µM | –
CC(=O)Oc1cc(C)cc2c1C(=O)C=CC2=O | 24.1 µM | 17.2 µM | 14.7 µM | 28.1 µM | –
CCOc1cc(C)cc2c1C(=O)C=CC2=O | 15 µM | 29.7 µM | 23.7 µM | 25.3 µM | –
